Reference: paper PMC10795913 (The Journal of Clinical Endocrinology and Metabolism, 2023)
Marks after values point to notes of the source that are not given here.

Tests used:
[1] = test system: patients with type 2 diabetes; assay: Hypersensitivity reactions by TE ADA status; format: in vivo, human
Outline: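 Hypersensitivity or injection site reactions during the planned treatment period were tabulated by dose group. Patients were split by treatment-emergent ADA status (TE ADA+ vs TE ADA–). Analysis was descriptive and non-randomized.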

[2] = test system: patients with type 2 diabetes; assay: Antidrug antibody; format: in vivo, human
GLP-1R = GLP-1R (Homo sapiens, UniProt P43220); assay: Cell-based assay for NAb against TZP activity on GLP-1R; format: in vivo; conditions: N = 5025
Sequence of GLP-1R (P43220 24-463): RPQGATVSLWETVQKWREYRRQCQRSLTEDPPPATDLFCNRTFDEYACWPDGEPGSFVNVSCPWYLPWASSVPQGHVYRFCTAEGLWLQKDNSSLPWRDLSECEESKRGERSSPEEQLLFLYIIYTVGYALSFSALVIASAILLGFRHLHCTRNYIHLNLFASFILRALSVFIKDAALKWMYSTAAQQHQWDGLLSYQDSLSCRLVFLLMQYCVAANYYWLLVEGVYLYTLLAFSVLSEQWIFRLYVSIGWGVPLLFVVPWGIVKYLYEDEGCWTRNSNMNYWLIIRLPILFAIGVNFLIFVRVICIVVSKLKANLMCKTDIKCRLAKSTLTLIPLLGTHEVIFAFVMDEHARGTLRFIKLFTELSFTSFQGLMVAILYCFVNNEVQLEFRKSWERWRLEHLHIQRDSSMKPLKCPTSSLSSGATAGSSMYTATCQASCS

## CC[C@H](C)[C@H](NC(=O)[C@H](CC(C)C)NC(=O)[C@H](Cc1c[nH]c2ccccc12)NC(=O)[C@H](CCC(N)=O)NC(=O)[C@@H](NC(=O)[C@H](Cc1ccccc1)NC(=O)[C@H](C)NC(=O)[C@H](CCCCNC(=O)COCCOCCNC(=O)COCCOCCNC(=O)CC[C@H](NC(=O)CCCCCCCCCCCCCCCCCCC(=O)O)C(=O)O)NC(=O)[C@H](CCC(N)=O)NC(=O)[C@H](C)NC(=O)[C@@H](NC(=O)[C@H](CCCCN)NC(=O)[C@H](CC(=O)O)NC(=O)[C@H](CC(C)C)NC(=O)C(C)(C)NC(=O)[C@@H](NC(=O)[C@H](CO)NC(=O)[C@H](Cc1ccc(O)cc1)NC(=O)[C@H](CC(=O)O)NC(=O)[C@H](CO)NC(=O)[C@@H](NC(=O)[C@H](Cc1ccccc1)NC(=O)[C@@H](NC(=O)CNC(=O)[C@H](CCC(=O)O)NC(=O)C(C)(C)NC(=O)[C@@H](N)Cc1ccc(O)cc1)[C@@H](C)O)[C@@H](C)O)[C@@H](C)CC)[C@@H](C)CC)C(C)C)C(=O)N[C@@H](C)C(=O)NCC(=O)NCC(=O)N1CCC[C@H]1C(=O)N[C@@H](CO)C(=O)N[C@@H](CO)C(=O)NCC(=O)N[C@@H](C)C(=O)N1CCC[C@H]1C(=O)N1CCC[C@H]1C(=O)N1CCC[C@H]1C(=O)N[C@@H](CO)C(N)=O [tirzepatide]
[1]; TZP all doses, TE ADA–, n 2455
  Hypersensitivity reactions, %: 2.97%
  Hypersensitivity reactions, m (number of patients with specified reaction): 73
[1]; TZP-treated patients
  Anaphylactic reactions: No anaphylactic reactions
[1]; in vivo
  Severity of hypersensitivity events in TE ADA+ patients: mostly mild to moderate
[2]; SURPASS Japan-Combo, N 443
  Time to first TE ADA+ titer ≤4 wk: 1 (0.2) n (%)
  Time to first TE ADA+ titer ≤12 wk: 32 (7.2) n (%)
  Time to first TE ADA+ titer ≤40 wk: 209 (47.2) n (%)
  Time to first TE ADA+ titer ≤52 wk: 244 (55.1) n (%)
[2]; SURPASS Japan-Combo, N 443, flexibility of visit windows
  Time to first TE ADA+ titer ≤78 wk: 257 (58.0)^a n (%)
[2]; SURPASS Japan-Mono, N 476
  Time to first TE ADA+ titer ≤4 wk: 4 (0.8) n (%)
  Time to first TE ADA+ titer ≤12 wk: 51 (10.7) n (%)
  Time to first TE ADA+ titer ≤24 wk: 182 (38.2) n (%)
  Time to first TE ADA+ titer ≤40 wk: 278 (58.4) n (%)
  Time to first TE ADA+ titer ≤52 wk: 312 (65.5) n (%)
[2]; SURPASS Japan-Mono, N 476, flexibility of visit windows
  Time to first TE ADA+ titer ≤78 wk: 322 (67.6)^a n (%)
[2]; SURPASS-1, N 351
  Time to first TE ADA+ titer ≤4 wk: 0 n (%)
  Time to first TE ADA+ titer ≤12 wk: 16 (4.6) n (%)
  Time to first TE ADA+ titer ≤24 wk: 90 (25.6) n (%)
  Time to first TE ADA+ titer ≤40 wk: 155 (44.2) n (%)
[2]; SURPASS-1, N 351, flexibility of visit windows
  Time to first TE ADA+ titer ≤52 wk: 174 (49.6)^a n (%)
[2]; SURPASS-2, N 1393
  Time to first TE ADA+ titer ≤4 wk: 6 (0.4) n (%)
  Time to first TE ADA+ titer ≤12 wk: 91 (6.5) n (%)
  Time to first TE ADA+ titer ≤24 wk: 352 (25.3) n (%)
  Time to first TE ADA+ titer ≤40 wk: 639 (45.9) n (%)
[2]; SURPASS-2, N 1393, flexibility of visit windows
  Time to first TE ADA+ titer ≤52 wk: 704 (50.5)^a n (%)
[2]; SURPASS-3, N 1062
  Time to first TE ADA+ titer ≤4 wk: 12 (1.1) n (%)
  Time to first TE ADA+ titer ≤12 wk: 80 (7.5) n (%)
  Time to first TE ADA+ titer ≤24 wk: 266 (25.0) n (%)
  Time to first TE ADA+ titer ≤40 wk: 466 (43.9) n (%)
  Time to first TE ADA+ titer ≤52 wk: 518 (48.8) n (%)
[2]; SURPASS-3, N 1062, flexibility of visit windows
  Time to first TE ADA+ titer ≤78 wk: 536 (50.5)^a n (%)
[2]; SURPASS-4, N 956
  Time to first TE ADA+ titer ≤4 wk: 7 (0.7) n (%)
  Time to first TE ADA+ titer ≤12 wk: 62 (6.5) n (%)
  Time to first TE ADA+ titer ≤24 wk: 190 (19.9) n (%)
  Time to first TE ADA+ titer ≤40 wk: 300 (31.4) n (%)
  Time to first TE ADA+ titer ≤52 wk: 367 (38.4) n (%)
  Time to first TE ADA+ titer ≤78 wk: 389 (40.7) n (%)
  Time to first TE ADA+ titer ≤104 wk: 399 (41.7) n (%)
[2]; SURPASS-5, N 344
  Time to first TE ADA+ titer ≤4 wk: 3 (0.9) n (%)
  Time to first TE ADA+ titer ≤12 wk: 26 (7.6) n (%)
  Time to first TE ADA+ titer ≤24 wk: 89 (25.9) n (%)
  Time to first TE ADA+ titer ≤40 wk: 160 (46.5) n (%)
[2]; SURPASS-5, N 344, flexibility of visit windows
  Time to first TE ADA+ titer ≤52 wk: 178 (51.7)^a n (%)
[2]; baseline, 7 SURPASS phase 3 trials pooled, TE ADA-evaluable TZP-treated N = 5025
  Preexisting ADA: 353 (7.0) n (%)
[2]; postbaseline, 7 trials pooled, N = 5025
  TE ADA+: 2570 (51.1) n (%)
GLP-1R; baseline
  NAb against TZP activity on GLP-1 R: 2 (<0.1) n (%)
GLP-1R; postbaseline
  NAb against TZP activity on GLP-1 R: 107 (2.1) n (%)
